Test results taken from ChEMBL document CHEMBL1806488, “Design, synthesis and biological evaluation of 2'-deoxy-2',2'-difluoro-5-halouridine phosphoramidate ProTides” (Bioorg Med Chem, 2011).

Assays:
Human alphaherpesvirus 1 [1] = test: Antiviral activity against Herpes simplex virus 1 KOS infected in human HEL cells assessed as inhibition of virus-induced cytopathic effect after 4 days by microscopic analysis; format: functional, organism-based; details: Human alphaherpesvirus 1, KOS, 96 h
Human alphaherpesvirus 1 [2] = test: Antiviral activity against acyclovir-resistant TK-deficient Herpes simplex virus-1 KOS infected in human HEL cells assessed as inhibition of virus-induced cytopathic effect after 4 days by microscopic analysis; format: functional, organism-based; details: Human alphaherpesvirus 1, KOS, 96 h
Felid alphaherpesvirus 1 = test: Antiviral activity against Feline herpesvirus infected in cat CRFK cells assessed as inhibition of virus-induced cytopathic effect after 4 days by microscopic analysis; format: functional, organism-based; details: Felid alphaherpesvirus 1, CRFK, 96 h
Summary of the method: (§1)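 Confluent monolayers (CRFK for feline herpes virus; HEL for HSV-2 G) were inoculated with 100 CCID50 of virus in the presence of compound at 200, 40, 8, … μM. Cytopathicity was scored once it was complete in untreated infected controls.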

Human alphaherpesvirus 2 = test: Antiviral activity against Herpes simplex virus-2 G infected in human HEL cells assessed as inhibition of virus-induced cytopathic effect after 4 days by microscopic analysis; format: functional, organism-based; details: Human alphaherpesvirus 2, strain G, 96 h; summary of the method: as §1
Vaccinia virus = test: Antiviral activity against Vaccinia virus infected in human HEL cells assessed as inhibition of virus-induced cytopathic effect after 4 days by microscopic analysis; format: functional, organism-based; details: Orthopoxvirus vaccinia, 96 h
[3] = Cytotoxicity against human HEL cells assessed as alteration of normal cell morphology by microscopic analysis; format: cell-based
Summary of the method: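 Uninfected HEL cells were examined under the microscope. The minimum cytotoxic concentration is the lowest concentration causing a detectable alteration of normal cell morphology.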

[4] = Cytotoxicity against cat CRFK cells by colorimetric formazan-based MTS assay; format: cell-based, Felis catus
Human alphaherpesvirus 3 [5] = test: Antiviral activity against Varicella-zoster virus YS expressing thymidine kinase infected in human HEL cells assessed as reduction in the virus plaque formation; format: functional, organism-based; details: Human alphaherpesvirus 3, YS
Human alphaherpesvirus 3 [6] = test: Antiviral activity against Varicella-zoster virus OKA expressing thymidine kinase infected in human HEL cells assessed as reduction in the virus plaque formation; format: functional, cell-based; details: Human alphaherpesvirus 3, strain Oka vaccine
Human alphaherpesvirus 3 [7] = test: Antiviral activity against thymidine kinase-deficient Varicella-zoster virus 07-1 infected in human HEL cells assessed as reduction in the virus plaque formation; format: functional, organism-based; details: Human alphaherpesvirus 3, 07-1, HEL
Human alphaherpesvirus 3 [8] = test: Antiviral activity against thymidine kinase-deficient Varicella-zoster virus YS/R infected in human HEL cells assessed as reduction in the virus plaque formation; format: functional, organism-based; details: Human alphaherpesvirus 3, YS/R
Human betaherpesvirus 5 [9] = test: Antiviral activity against Human cytomegalovirus AD-169 infected in human HEL cells assessed as reduction in the virus plaque formation; format: functional, organism-based; details: Human betaherpesvirus 5, AD169, HEL
Summary of the method: (§2)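 HEL cells were infected with 100 PFU of HCMV (AD-169 or Davis) in the presence of compound.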

Human betaherpesvirus 5 [10] = test: Antiviral activity against Human cytomegalovirus Davis infected in human HEL cells assessed as reduction in the virus plaque formation; format: functional, organism-based; details: Human betaherpesvirus 5, Davis; summary of the method: as §2
HEL = test: Cytotoxicity against human HEL cells by colorimetric formazan-based MTS assay; format: cell-based
Thymidine kinase [11] = biological target: T1, Thymidine kinase (Human alphaherpesvirus 1, UniProt Q9QNF7); test: Inhibition of Herpes simplex virus-1 thymidine kinase-mediated phosphorylation of [methyl-3H]dThd at 1 uM after 30 mins by scintillation counting
T1 sequence (Q9QNF7 whole entry): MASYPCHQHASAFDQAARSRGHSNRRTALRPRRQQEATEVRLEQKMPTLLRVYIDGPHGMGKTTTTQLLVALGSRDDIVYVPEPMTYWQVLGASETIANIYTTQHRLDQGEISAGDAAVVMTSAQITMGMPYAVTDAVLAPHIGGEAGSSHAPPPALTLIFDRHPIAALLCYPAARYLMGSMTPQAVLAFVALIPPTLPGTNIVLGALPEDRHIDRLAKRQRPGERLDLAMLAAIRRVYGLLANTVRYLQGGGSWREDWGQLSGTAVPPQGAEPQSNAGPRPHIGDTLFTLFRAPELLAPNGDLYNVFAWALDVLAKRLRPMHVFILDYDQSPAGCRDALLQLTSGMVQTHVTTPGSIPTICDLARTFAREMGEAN

[12] = Inhibition of Varicella-zoster virus thymidine kinase-mediated phosphorylation of [methyl-3H]dThd at 1 uM after 30 mins by scintillation counting; set-up: species or system Human alphaherpesvirus 3
Thymidine kinase [13] = biological target: T2, Thymidine kinase (Feline herpesvirus 1, UniProt P13159); test: Inhibition of Feline herpesvirus thymidine kinase assessed as phosphorylation of 1 uM [methyl-3H]dThd after 30 mins by scintillation counting; set-up: species or system Felid alphaherpesvirus 1
T2 sequence (P13159 whole entry): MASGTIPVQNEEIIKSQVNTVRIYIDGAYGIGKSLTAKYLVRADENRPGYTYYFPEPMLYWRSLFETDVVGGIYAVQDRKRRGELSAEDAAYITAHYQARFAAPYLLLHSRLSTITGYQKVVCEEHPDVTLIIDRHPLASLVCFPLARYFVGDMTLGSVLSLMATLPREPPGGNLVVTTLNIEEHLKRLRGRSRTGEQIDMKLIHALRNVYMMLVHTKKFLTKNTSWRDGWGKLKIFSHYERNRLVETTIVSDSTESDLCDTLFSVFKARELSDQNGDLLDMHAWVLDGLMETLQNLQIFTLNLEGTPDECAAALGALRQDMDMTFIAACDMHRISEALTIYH

L1210 = test: Antiproliferation activity against mouse L1210 cells after 2 days by coulter counter; format: cell-based; details: L1210, 48 h
Summary of the method: (§3)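 L1210, FM3A, CEM or HeLa cells at 300,000–500,000 cells/mL were mixed 1:1 with compound dilutions. Incubation at 37 °C lasted 2 days (L1210, FM3A) or 3 days (CEM, HeLa), after which cells were counted with a Coulter counter.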

FM3A = test: Antiproliferation activity against mouse FM3A cells after 2 days by coulter counter; format: cell-based; details: 48 h; summary of the method: as §3
CCRF-CEM = test: Antiproliferation activity against human CEM cells after 3 days by coulter counter; format: cell-based; details: 72 h; summary of the method: as §3
HeLa = test: Antiproliferation activity against human HeLa cells after 3 days by coulter counter; format: cell-based; details: 72 h; summary of the method: as §3

SMILES	EC50 (Human alphaherpesvirus 1 [1]) [µM]	EC50 (Human alphaherpesvirus 1 [2]) [µM]	EC50 (Felid alphaherpesvirus 1) [µM]	EC50 (Human alphaherpesvirus 2) [µM]	EC50 (Vaccinia virus) [µM]	MCC [3] [µM]	CC50 ([4]; crfk) [µM]	EC50 (Human alphaherpesvirus 3 [6]) [µM]	EC50 (Human alphaherpesvirus 3 [7]) [µM]	EC50 (Human betaherpesvirus 5 [9]) [µM]	EC50 (Human betaherpesvirus 5 [10]) [µM]	CC50 (HEL) [µM]	IC50 (L1210) [µM]	IC50 (FM3A) [µM]	IC50 (CCRF-CEM) [µM]	IC50 (HeLa) [µM]	other results
Cc1cn([C@@H]2O[C@H](CO)[C@@H](O)C2(F)F)c(=O)[nH]c1=O	12	20	> 100	39	≥ 100	> 50	> 100	5.8	> 50	> 50	> 50	100	> 500	> 500	> 500	> 500	EC50 (Human alphaherpesvirus 3 [5]): 10 µM; EC50 (Human alphaherpesvirus 3 [8]): > 50 µM; IC50 (Thymidine kinase [11]): 2.8 µM; IC50 [12]: 21 µM; IC50 (Thymidine kinase [13]): 85 µM
C[C@H](NP(=O)(OC[C@H]1O[C@@H](n2cc(I)c(=O)[nH]c2=O)C(F)(F)[C@@H]1O)Oc1ccccc1)C(=O)OCc1ccccc1 (stereo partly drawn)	27	≥ 100	4.4	50	58	> 100	≥ 70	–	–	–	–	–	–	–	–	–	–
COC(=O)[C@H](C)NP(=O)(OC[C@H]1O[C@@H](n2cc(I)c(=O)[nH]c2=O)C(F)(F)[C@@H]1O)Oc1ccccc1 (stereo partly drawn)	> 100	> 100	28	> 100	> 100	> 50	> 100	> 50	> 50	> 50	> 50	51	226	258	176	126	–
C[C@H](NP(=O)(OC[C@H]1O[C@@H](n2cc(I)c(=O)[nH]c2=O)C(F)(F)[C@@H]1O)Oc1cccc2ccccc12)C(=O)OCc1ccccc1 (stereo partly drawn)	> 20	> 20	> 20	> 20	> 20	> 50	36	8.5	37	> 50	> 50	49	23	–	21	29	–
COC(=O)[C@H](C)NP(=O)(OC[C@H]1O[C@@H](n2cc(I)c(=O)[nH]c2=O)C(F)(F)[C@@H]1O)Oc1cccc2ccccc12 (stereo partly drawn)	> 100	> 100	> 20	> 100	> 100	> 50	92	25	> 50	> 50	> 50	≥ 100	134	46	60	133	EC50 (Human alphaherpesvirus 3 [5]): 29 µM; EC50 (Human alphaherpesvirus 3 [8]): > 50 µM
C[C@H](NP(=O)(OC[C@H]1O[C@@H](n2cc(Br)c(=O)[nH]c2=O)C(F)(F)[C@@H]1O)Oc1ccccc1)C(=O)OCc1ccccc1 (stereo partly drawn)	> 100	> 100	11.6	> 100	> 100	> 50	> 100	39	> 50	> 50	> 50	≥ 50	50	91	104	148	–
C[C@H](NP(=O)(OC[C@H]1O[C@@H](n2cc(Cl)c(=O)[nH]c2=O)C(F)(F)[C@@H]1O)Oc1ccccc1)C(=O)OCc1ccccc1 (stereo partly drawn)	> 100	> 100	> 100	> 100	> 100	> 50	> 100	> 50	> 50	> 50	> 50	≥ 100	175	226	196	200	–
Nc1nc2c(ncn2COCCO)c(=O)[nH]1 [ACYCLOVIR]	–	–	1	–	> 250	> 250	–	–	–	–	–	> 400	–	–	–	–	CC50 ([4]; CRFK cells): > 100 µM
O=c1[nH]c(=O)n([C@H]2C[C@H](O)[C@@H](CO)O2)cc1/C=C/Br [BRIVUDINE]	–	–	30	–	10	≥ 250	> 100	0.03	≥ 60	–	–	512	–	–	–	–	EC50 (Human alphaherpesvirus 3 [8]): > 150 µM
Nc1ccn(C[C@@H](CO)OCP(=O)(O)O)c(=O)n1 [CIDOFOVIR]	–	–	1.3	–	10	> 250	–	–	–	–	–	–	–	–	–	–	CC50 ([4]; CRFK cells): > 100 µM
Nc1nc2c(ncn2COC(CO)CO)c(=O)[nH]1 [GANCICLOVIR]	–	–	–	–	> 100	> 100	–	–	–	–	–	–	–	–	–	–	–
